# A selection: hits, their analogues and other compounds. The true share with any hit is near 0.77%.
# mIAP inh: inhibitors of mouse IAP, primary screen, biochemical, luminescence, uHTS; intestinal alkaline phosphatase [Mus musculus]; purified mouse IAP, CDP-Star luminescence, 30 min; inhibition, % at 10 µM; hit rate 0.2% among 330,000; AID 2806, 2010;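 active means inhibition of at least 40% at 10 µM in the primary screen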;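 further: plate controls were DMSO with enzyme for no effect and no enzyme wells for full effect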
# bIAP inhibitor: bovine intestinal alkaline phosphatase inhibitors, primary screen, selectivity assay for TNAP inhibitor project, biochemical, bovine IAP, CDP-star luminescence | alkaline phosphatase, intestinal [Bos taurus] | purified bovine IAP, 30 min | inhibition, % at 20 µM | 190,000 tested, under 10 active | AID 1019, 2008;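 active means over 50% inhibition of intestinal alkaline phosphatase at 20 µM in the single-dose screen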
#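 Incubation: 30 min reaction at room temperature / Material: purified bovine intestinal alkaline phosphatase (IAP) enzyme / Input: enzyme at 1/65,000,000 dilution / Dosing: 20 µM single dose / Signal: CDP-star luminescence signal / Reagent: CDP-star chemiluminescent phosphatase substrate, 30 µM final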
# mIAP act: activators of mouse IAP, primary screen, biochemical, luminescence, uHTS; muIAP, CDP-Star luminescence, 30 min; hits give high values; 1 = vehicle-only enzyme signal, 0 = enzyme-free wells; AID 2805, 2010; hit rate 0.24% among 330,000; intestinal alkaline phosphatase [Mus musculus]; activation factor at 10 µM;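 active means activation factor of at least 2 at 20 µM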
#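 System: mouse IAP enzyme. Reagent: CDP-Star chemiluminescent phosphatase substrate. Benchmarks: DMSO wells, no-enzyme wells. Times: 30 min enzyme-substrate-compound incubation at room temperature. Detection: luminescence from enzymatic CDP-Star hydrolysis. Doses: test compounds delivered from DMSO solution.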
# hIAP block: human IAP inhibitors, primary screen, biochemical, luminescence, uHTS. inhibition, % at 10 µM. hit rate 0.12% among 330,000. Intestinal-type alkaline phosphatase (Homo sapiens), P09923. purified IAP, CDP-Star luminescence, 30 min;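 active means inhibition reaching a set limit with compound at 10 µM in the primary screen, cut at about 35% in these data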;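 further: plate controls were DMSO wells with enzyme for no effect and no-enzyme buffer wells for full effect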
# Target sequence (P09923 whole entry, looked up): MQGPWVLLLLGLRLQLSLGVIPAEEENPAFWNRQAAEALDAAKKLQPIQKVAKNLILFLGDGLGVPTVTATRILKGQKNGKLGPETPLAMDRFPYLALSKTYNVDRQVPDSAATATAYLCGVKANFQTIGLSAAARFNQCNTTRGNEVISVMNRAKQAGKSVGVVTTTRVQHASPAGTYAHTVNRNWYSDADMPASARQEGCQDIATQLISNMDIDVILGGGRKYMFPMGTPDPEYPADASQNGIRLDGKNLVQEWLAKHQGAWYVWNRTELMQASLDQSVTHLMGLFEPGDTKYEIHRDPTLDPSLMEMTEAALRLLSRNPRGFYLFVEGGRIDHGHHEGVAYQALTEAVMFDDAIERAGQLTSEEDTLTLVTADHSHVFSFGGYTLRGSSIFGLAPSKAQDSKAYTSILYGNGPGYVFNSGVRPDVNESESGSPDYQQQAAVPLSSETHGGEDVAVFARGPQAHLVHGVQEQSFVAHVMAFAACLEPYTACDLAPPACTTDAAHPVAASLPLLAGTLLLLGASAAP
# bIAP act: bovine intestinal alkaline phosphatase activators, primary screen, biochemical, bovine IAP, CDP-star luminescence. alkaline phosphatase, intestinal [Bos taurus]. purified bovine IAP, 30 min; hits give high values; fold of DMSO-control signal, blank-subtracted. activation factor at 20 µM. hit rate 0.17% among 200,000;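 active means activation factor of 2 or more at 20 µM, a signal rise over negative controls twice the positive control's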
# hIAP act: human IAP activators, primary screen, biochemical, luminescence, uHTS. activation factor at 10 µM. purified human IAP, CDP-Star luminescence, 30 min; hits give high values; 1 = vehicle-only enzyme, 0 = enzyme-free background. Intestinal-type alkaline phosphatase (Homo sapiens), P09923. hit rate 0.16% among 330,000. AID 2524, 2010;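 active means activation factor of the enzyme at least 2-fold when tested at 20 µM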
# Active calls of the source: *; i = inactive; . = not tested or not shown.
SMILES,mIAP inh,bIAP inhibitor,mIAP act,hIAP block,bIAP act,hIAP act
C[n+]1ccn(CC(=O)c2ccc(Cl)cc2)c1,7,-148,0.93,-4,2.5*,1
Cc1ccc(NC(=O)NCCCCc2ccccc2)cc1,-62,.,1.6,-8,.,1.1
C=CCn1c(=O)/c(=C/c2ccc(C)o2)s/c1=C(/C#N)C(=O)c1ccccc1,42*,19,0.58,19,0.8,0.81
CC(C)C[C@@]12C(=O)N(c3cccc(Br)c3)C(=O)N1[C@H](c1ccc(Cl)cc1)[C@@H]1C(=O)N(C3CCCCC3)C(=O)[C@@H]12,46*,.,0.54,16,.,0.84
Cc1oc(-c2cc(Cl)cc(Cl)c2)cc1C(=O)NCCc1ccccc1,-263,6,3.6*,-11,0.9,1.1
O=C(NCCCn1ccnc1)c1cn(-c2ccccc2)nc1-c1ccc(F)cc1,-28,-115,1.3,-21,2.2*,1.2
Cc1cc2nc(CCN(C(=S)NCC(C)C)C3CCCC3)[nH]c2cc1C,-113,-81,2.1*,7,1.8,0.93
O=C(Nc1nc(-c2ccccc2)cs1)NC1CCCCC1,-157,17,2.6*,-5,0.8,1
O=C(NCC1CCN(Cc2cccc(Cl)c2)CC1)Nc1ccc(Cl)cc1,-210,.,3.1*,-42,.,1.4
COc1cccc(NC2=NC3(CCCCC3)N=C(N)N2)c1,-54,-332,1.5,-2,4.3*,1
CCC(c1nnnn1C(C)(C)CC)N(CCCO)Cc1cc2cccc(C)c2[nH]c1=O (stereo not given),8,6,0.92,1,0.9,0.99
CCc1ccccc1NC(=O)COc1ccc(N2CC(C(N)=O)CC2=O)cc1 (stereo not given),5,.,0.95,8,.,0.92
CCO[C@@H]1OC(C(N)=O)=C[C@H](C2CCCCC2)[C@H]1CCCO,45*,.,0.55,-9,.,1.1
CCOc1ccc(N(CC(=O)NCCc2ccccc2)C(=O)CCC(=O)Nc2nccs2)cc1,0,.,1,2,.,0.98
CC(C)CNC(=S)NC1CC2CCCC(C1)N2Cc1cccs1 (stereo not given),-163,-14,2.6*,1,1.1,0.99
Fc1ccc(CNC(=S)Nc2cccc(C(F)(F)F)c2)cc1,-162,2,2.6*,-18,1,1.2
CCCCCCCCNc1ncnc2ccccc12,-22,i,1.2,23,9*,0.77
CCN(CC)S(=O)(=O)c1cccc(C(=O)NC2CCCCC2)c1,7,3,0.93,6,1,0.94
CC(C)(C)NC(=O)C(c1ccc(F)cc1)N(Cc1ccccc1Cl)C(=O)c1ccn[nH]1 (stereo not given),-11,-112,1.1,-51,2.1*,1.5
Cc1cccc([C@@H]2[C@@H]3C(=O)N(Cc4ccccc4)C(=O)[C@@H]3[C@]3(C)C(=O)N(c4ccc(C(F)(F)F)cc4)C(=O)N23)c1,41*,.,0.59,0,.,1
COCCCNC(=O)c1ccc2c(=O)n(C3CCCC3)c(=S)[nH]c2c1,0,-2,1,-20,1,1.2
O=C1CC(c2ccco2)CC(O)=C1C=Nc1cc(Cl)ccc1Cl (stereo not given),40,-2,0.6,2,1,0.98
C[C@H](CO)N1C[C@H](C)[C@@H](CN(C)C(=O)Nc2ccc(C(F)(F)F)cc2)Oc2ccc(NC(=O)Nc3ccccc3)cc2C1=O,-143,.,2.4*,-10,.,1.1
O=c1c(-c2ccccc2)c[nH]n1-c1cccc([N+](=O)[O-])c1,-7,3,1.1,-11,1,1.1
CC1(C)Cc2cccc(Oc3ccc(S(=O)(=O)N4CCCCC4)cn3)c2O1,-16,-4,1.2,-27,1,1.3
SMILES,mIAP inh,bIAP inhibitor,mIAP act,hIAP block,bIAP act,hIAP act
CN(Cc1ccccc1)C(=O)c1[nH]cnc1C(=O)Nc1ccc(Cl)cc1,3,.,0.97,-46,.,1.5
O=C(Nc1ccncc1)Nc1cccc(Cl)c1Cl,-73,.,1.7,-25,.,1.3
OC1(c2cccc(C(F)(F)F)c2)CCN(CCN2CCCCC2)CC1,-4,.,1,-4,.,1
CN(C)Cc1ccccc1Sc1cccc2ccccc12,.,-127,.,.,2.3*,.
Cc1ccc(S(=O)(=O)N2[C@@H](c3cccc(Cl)c3)C(C(=O)O)=CC[C@H]2c2cccc(Cl)c2)cc1,42*,.,0.58,9,.,0.91
CCCCCCc1ccc(N2C[C@H](CCCCC)[C@@H](CC(=O)NCc3ccccc3)C2=O)cc1,-134,.,2.3*,9,.,0.91
COCC1CCN(C(=O)CC2C(=O)NCCN2Cc2cccc(Oc3ccccc3)c2)CC1 (stereo not given),-4,.,1,-17,.,1.2
Cn1cc(S(=O)(=O)Nc2cccc(F)c2)c(=O)n(C)c1=O,-17,6,1.2,3,0.9,0.97
COc1ccc(C2=NOC(Cn3nc(-c4ccccc4)cc3C(=O)NCc3cccc(C(F)(F)F)c3)C2)cc1 (stereo not given),-224,.,3.2*,-8,.,1.1
COc1ccc(-c2nc(-c3ccccn3)no2)cc1,6,11,0.94,-8,0.9,1.1
NC1=NC2(CCCCC2)N=C(Nc2ccc(Br)cc2)N1,-327,8,4.3*,5,0.9,0.95
COC(=O)c1ccccc1NC(=O)Nc1ccc2c(c1)OCO2,-1,13,1,5,0.9,0.95
COc1cccc(C(C)NC(=S)NCc2ccc(Cl)cc2)c1 (stereo not given),-148,23,2.5*,-22,0.8,1.2
O=C(Nc1cccc2ccccc12)c1cn(-c2ccccc2)nc1-c1cccs1,-118,-12,2.2*,-2,1.1,1
CCCS(=O)(=O)Nc1cccc(-c2ccc3nnc(C)n3n2)c1,-2,-4,1,4,1,0.96
O=C(NCC1CCN(c2ccc(S(=O)(=O)N3CCOCC3)cc2)CC1)Nc1ccccc1,-111,.,2.1*,-43,.,1.4
O=C(NCc1ccccc1)Nc1cccc2ccccc12,-65,-8,1.6,-10,1.1,1.1
COc1ccc(NC(=O)CCN2CCN(S(=O)(=O)c3ccc(Br)cc3)CC2)cc1,4,.,0.96,-15,.,1.1
Cc1cc(-c2csc(NC(=O)c3ccc(=O)[nH]c3)n2)c(C)n1Cc1ccccc1,38,-8,0.62,3,1.1,0.97
CNC(=O)c1[nH]cnc1C(=O)Nc1ccccc1,11,.,0.89,-40,.,1.4

# Screening data from PubChem BioAssay.
